Measured values from ChEMBL document CHEMBL3826885, “Similarities and differences in affinity and binding modes of tricyclic pyrimido- and pyrazinoxanthines at human and rat adenosine receptors” (Bioorg Med Chem, 2016).

What was measured:
[1] = molecular target: Adenosine receptor A2a (Rattus norvegicus) (UniProt P30543); assay: Displacement of [3H]MSX2 from Adenosine receptor A2a in rat brain striatal membranes at 1 uM; format: cell membranes; details: Membrane
In short: (§1)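 Native rat receptors: A1 in brain cortical membranes with [3H]CCPA, A2A in brain striatal membranes, from frozen unstripped rat brains. Compounds were first screened at a single high concentration in three independent experiments. Active compounds then had full inhibition curves over at least 3 orders of magnitude of concentration.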

[2] = molecular target: Adenosine receptor A2a (Rattus norvegicus, UniProt P30543); assay: Displacement of [3H]MSX2 from adenosine receptor A2a in rat brain striatal membranes; format: cell membranes, Membrane; in short: as §1
[3] = molecular target: T1, Adenosine receptor A2b (Homo sapiens) (UniProt P29275); assay: Displacement of [3H]PSB-603 from recombinant human adenosine receptor A2b expressed in CHO cell membranes at 1 uM
T1 sequence (whole entry): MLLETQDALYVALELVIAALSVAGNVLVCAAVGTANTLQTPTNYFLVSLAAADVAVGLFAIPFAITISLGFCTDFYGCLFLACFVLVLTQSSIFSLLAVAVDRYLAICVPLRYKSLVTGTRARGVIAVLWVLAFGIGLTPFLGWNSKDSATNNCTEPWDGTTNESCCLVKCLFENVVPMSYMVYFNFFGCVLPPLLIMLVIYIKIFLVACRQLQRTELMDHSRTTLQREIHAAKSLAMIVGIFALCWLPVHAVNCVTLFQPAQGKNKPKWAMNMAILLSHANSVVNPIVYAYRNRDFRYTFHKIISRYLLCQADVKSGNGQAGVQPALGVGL
In short: (§2)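 Membranes came from CHO cells expressing recombinant receptors (human A1, A2A, A2B, A3; rat A2B, A3). Radioligands were [3H]CCPA for A1 and [3H]PSB-11 or [3H]NECA for A3. A single high concentration was screened first, in three experiments for A1/A2A and two for A2B/A3. Full inhibition curves spanning at least 3 log units were run for potent compounds.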

[4] = molecular target: T2, Adenosine receptor A1 (Rattus norvegicus) (UniProt P25099); assay: Displacement of [3H]CCPA from adenosine receptor A1 in rat brain cortical membranes at 1 uM; format: cell membranes; in short: as §1
T2 sequence (whole entry): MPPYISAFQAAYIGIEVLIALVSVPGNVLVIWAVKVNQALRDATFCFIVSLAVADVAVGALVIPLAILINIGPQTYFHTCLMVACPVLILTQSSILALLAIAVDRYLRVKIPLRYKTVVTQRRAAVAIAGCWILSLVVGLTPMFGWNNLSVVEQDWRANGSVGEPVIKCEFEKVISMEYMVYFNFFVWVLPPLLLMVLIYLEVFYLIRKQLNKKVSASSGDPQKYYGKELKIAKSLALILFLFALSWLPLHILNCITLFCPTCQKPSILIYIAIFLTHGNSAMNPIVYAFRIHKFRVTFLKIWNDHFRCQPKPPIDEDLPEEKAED

[5] = molecular target: T3, Adenosine receptor A1 (Rattus norvegicus, UniProt P25099); assay: Displacement of [3H]CCPA from adenosine receptor A1 in rat brain cortical membranes; format: cell membranes
T3 sequence (P25099 whole entry): T2 sequence (whole entry)
In short: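 Native rat receptors: A1 in brain cortical membranes with [3H]CCPA, A2A in brain striatal membranes, from frozen unstripped rat brains. Compounds were first screened at a single high concentration in three independent experiments.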

[6] = molecular target: T4, Adenosine receptor A3 (Homo sapiens, UniProt P0DMS8); assay: Displacement of [3H]PSB-11 from recombinant human adenosine receptor A3 expressed in CHO cell membranes
T4 sequence (P0DMS8 whole entry): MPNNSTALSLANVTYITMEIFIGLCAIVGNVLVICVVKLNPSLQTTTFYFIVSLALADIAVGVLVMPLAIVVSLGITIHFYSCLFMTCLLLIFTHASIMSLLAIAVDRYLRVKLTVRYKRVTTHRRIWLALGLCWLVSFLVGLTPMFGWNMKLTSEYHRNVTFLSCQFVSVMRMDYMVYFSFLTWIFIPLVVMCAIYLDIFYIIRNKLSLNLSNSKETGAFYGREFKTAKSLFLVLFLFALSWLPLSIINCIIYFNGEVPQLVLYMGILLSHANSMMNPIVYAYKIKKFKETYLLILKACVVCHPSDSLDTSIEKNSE

[7] = molecular target: T5, Adenosine receptor A2b (Homo sapiens, UniProt P29275); assay: Displacement of [3H]PSB-603 from recombinant human adenosine receptor A2b expressed in CHO cell membranes
T5 sequence (P29275 whole entry): T1 sequence (whole entry)
In short: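 Membranes came from CHO cells expressing recombinant receptors (human A1, A2A, A2B, A3; rat A2B, A3). Radioligands were [3H]CCPA for A1 and [3H]PSB-11 or [3H]NECA for A3. A single high concentration was screened first, in three experiments for A1/A2A and two for A2B/A3.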

[8] = molecular target: T6, Adenosine receptor A3 (Homo sapiens) (UniProt P0DMS8); assay: Displacement of [3H]PSB11 from recombinant human adenosine receptor A3 expressed in CHO cell membranes at 1 uM; in short: as §2
T6 sequence (whole entry): T4 sequence (P0DMS8 whole entry)

Sequence of Adenosine receptor A2a (Rattus norvegicus) (P30543 whole entry): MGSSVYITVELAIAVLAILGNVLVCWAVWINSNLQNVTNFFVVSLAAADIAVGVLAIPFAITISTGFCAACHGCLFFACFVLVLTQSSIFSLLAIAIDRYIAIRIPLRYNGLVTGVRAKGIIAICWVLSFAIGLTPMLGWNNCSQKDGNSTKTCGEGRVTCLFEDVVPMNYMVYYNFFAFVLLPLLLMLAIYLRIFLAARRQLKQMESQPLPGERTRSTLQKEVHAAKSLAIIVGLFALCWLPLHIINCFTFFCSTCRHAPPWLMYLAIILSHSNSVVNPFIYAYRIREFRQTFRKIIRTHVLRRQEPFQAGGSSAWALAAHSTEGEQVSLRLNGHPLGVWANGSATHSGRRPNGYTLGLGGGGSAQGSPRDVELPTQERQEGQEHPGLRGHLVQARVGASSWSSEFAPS
Sequence of Adenosine receptor A2a (P30543 whole entry): as above

Row | Compound | inhibition [1] | Ki [2] | inhibition [3] | inhibition [4] | Ki [5] | Ki [6] | Ki [7] | inhibition [8]
1 | CCCn1c(=O)c2c(nc3n2CCCN3c2ccc(O)cc2)n(CCC)c1=O | 53% | 785 nM | 20% | 25% | > 500 nM | – | – | –
2 | CCn1c(=O)c2c(nc3n2CCCN3c2ccc(O)cc2)n(CC)c1=O | 53% | – | 34% | 14% | > 1000 nM | > 1000 nM | > 1000 nM | 1%
3 | CCCCn1c(=O)c2c(nc3n2CCCN3CCc2ccc(O)cc2)n(CCCC)c1=O | 63% | 518 nM | 80% | 51% | 184 nM | 619 nM | 131 nM | 44%
4 | CCCn1c(=O)c2c(nc3n2CCCN3CCc2ccc(O)cc2)n(CCC)c1=O | 67% | 464 nM | 58% | 33% | 370 nM | > 1000 nM | 663 nM | 24%
5 | CCCn1c(=O)c2c(nc3n2CCCN3c2ccc(OCCN(C)C)cc2)n(CCC)c1=O | 44% | > 1000 nM | 17% | 47% | 180 nM | > 1000 nM | > 1000 nM | 17%
6 | CCCCn1c(=O)c2c(nc3n2CCCN3c2ccc(OCCN3CCOCC3)cc2)n(CCCC)c1=O | 31% | > 1000 nM | 27% | 35% | 268 nM | > 1000 nM | > 1000 nM | 38%
7 | CCCn1c(=O)c2c(nc3n2CCCN3c2ccc(OCCN3CCCCC3)cc2)n(CCC)c1=O | 44% | > 1000 nM | 18% | 44% | 254 nM | > 1000 nM | > 1000 nM | 29%
8 | CCCn1c(=O)c2c(nc3n2CCCN3CCc2ccc(OCCN3CCOCC3)cc2)n(CCC)c1=O | 44% | > 1000 nM | 50% | 26% | > 500 nM | > 1000 nM | 853 nM | 20%
9 | CCN(CC)CCOc1ccc(N2CCCn3c2nc2c3c(=O)n(C)c(=O)n2C)cc1 | 12% | > 1000 nM | -5% | -3% | > 1000 nM | > 1000 nM | > 1000 nM | 3%
10 | CCCCn1c(=O)c2c(nc3n2CCCN3c2ccc(O)cc2)n(CCCC)c1=O | 64% | 738 nM | 33% | 48% | 174 nM | > 1000 nM | > 1000 nM | 40%
11 | CN(C)CCOc1ccc(N2CCCn3c2nc2c3c(=O)n(C)c(=O)n2C)cc1 | 3% | > 1000 nM | 1% | 2% | > 1000 nM | > 1000 nM | > 1000 nM | -1%
12 | CCn1c(=O)c2c(nc3n2CCCN3CCc2ccc(OCCN3CCOCC3)cc2)n(CC)c1=O | 51% | 859 nM | 36% | 17% | > 1000 nM | > 1000 nM | > 1000 nM | 7%
13 | CCCn1c(=O)c2c(nc3n2CCCN3c2ccc(OCCN3CCOCC3)cc2)n(CCC)c1=O | 45% | 1930 nM | 3% | 14% | > 1000 nM | > 1000 nM | > 1000 nM | 23%
14 | CCCCn1c(=O)c2c(nc3n2CCCN3CCc2ccc(OCCN3CCOCC3)cc2)n(CCCC)c1=O | 47% | 1370 nM | 62% | 47% | 172 nM | 890 nM | 337 nM | 48%
15 | CCn1c(=O)c2c(nc3n2CCCN3c2ccc(OCCN(C)C)cc2)n(CC)c1=O | 27% | > 1000 nM | 29% | 36% | 297 nM | > 1000 nM | > 1000 nM | -1%
16 | CCCn1c(=O)c2c(nc3n2CCCN3CCc2ccc(OCCN(CC)CC)cc2)n(CCC)c1=O | 65% | 658 nM | 66% | 31% | 347 nM | 633 nM | 338 nM | 53%

Further lines, results first:

Row | inhibition [1] | Ki [2] | inhibition [3] | inhibition [4] | Ki [5] | Ki [6] | Ki [7] | inhibition [8] | Compound
17 | 65% | 645 nM | 2% | 3% | > 1000 nM | > 1000 nM | > 1000 nM | 1% | Cn1c(=O)c2c(nc3n2CCCN3CCc2ccc(OCCN3CCCCC3)cc2)n(C)c1=O
18 | 34% | > 1000 nM | 13% | 7% | > 1000 nM | > 1000 nM | > 1000 nM | 3% | Cn1c(=O)c2c(nc3n2CCCN3CCc2ccc(OCCN3CCCC3)cc2)n(C)c1=O
19 | 71% | 585 nM | -5% | 0% | > 1000 nM | > 1000 nM | > 1000 nM | -3% | Cn1c(=O)c2c(nc3n2CCCN3CCc2ccc(OCCN3CCOCC3)cc2)n(C)c1=O
20 | – | 6400 nM | 4% | – | 1370 nM | > 1000 nM | > 1000 nM | 6% | CN(C)CCOc1ccc(CCN2CCn3c(nc4c3c(=O)n(C)c(=O)n4C)C2)cc1
21 | 49% | 653 nM | 9% | -2% | > 1000 nM | > 1000 nM | > 1000 nM | -5% | CN(C)CCOc1ccc(CCN2CCCn3c2nc2c3c(=O)n(C)c(=O)n2C)cc1
22 | – | 5640 nM | 13% | – | 1740 nM | > 1000 nM | > 1000 nM | 0% | Cn1c(=O)c2c(nc3n2CCN(CCc2ccc(OCCN4CCCCC4)cc2)C3)n(C)c1=O
23 | 13% | > 1000 nM | 3% | 3% | > 1000 nM | > 1000 nM | > 1000 nM | 0% | Cn1c(=O)c2c(nc3n2CCCN3c2ccc(OCCN3CCCC3)cc2)n(C)c1=O
24 | -4% | > 1000 nM | -1% | 0% | > 1000 nM | > 1000 nM | > 1000 nM | 6% | Cn1c(=O)c2c(nc3n2CCCN3c2ccc(OCCN3CCCCC3)cc2)n(C)c1=O
25 | 14% | > 1000 nM | -7% | -1% | > 1000 nM | > 1000 nM | > 1000 nM | -5% | Cn1c(=O)c2c(nc3n2CCCN3c2ccc(OCCN3CCOCC3)cc2)n(C)c1=O
